Measured values published in ChEMBL document CHEMBL1649444, “Omeprazole antagonizes virulence and inflammation in Salmonella enterica-infected RAW264.7 cells” (Antimicrob Agents Chemother, 2009).
Calls of active or inactive are those of the source. No cut-off for these calls is given here.

Legend:
[1] = test system: RAW264.7; assay: Cytotoxicity against mouse RAW264.7 cells assessed as change vacuolar pH at 200 uM using acridine orange stain by fluorescent microscope; assay type: cell-based; conditions: raw264.7, 200 µM
Outline: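 RAW264.7 cells treated with compound, then stained with acridine orange, whose fluorescence shifts upon protonation. Intravacuolar orange staining scored by fluorescence microscopy as acidified vacuoles.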

[2] = test system: Salmonella typhimurium; assay: Antimicrobial activity against Salmonella enterica Typhimurium 14028 infected in RAW 264.7 cells assessed as inhibition of bacterial replication at 100 nM treated 30 mins before infection measured after 2 to 16 hrs postinfection by flow cytometry; assay type: functional, organism-based; conditions: Salmonella enterica subsp. enterica serovar Typhimurium
[3] = test system: RAW264.7; assay: Cytotoxicity against mouse RAW264.7 cells at 100 nM by LDH release assay; assay type: cell-based; conditions: raw264.7, 0.1 µM
Outline: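 RAW264.7 cells cultured with compound for 16 h. LDH released into the culture medium measured chromogenically with a cytotoxicity detection kit. Triplicates, repeated at least twice; paired t test.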

[4] = test system: Salmonella typhimurium; assay: Antimicrobial activity against Salmonella enterica Typhimurium 14028 infected in RAW 264.7 cells assessed as […] nitric oxide production in infected cells at 100 nM; assay type: functional, organism-based; conditions: Salmonella enterica subsp. enterica serovar Typhimurium
Outline: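 Nonactivated RAW264.7 cells infected with opsonized (10% preimmune BALB/c serum, 30 min, 37°C) noninvasive-grown S. Typhimurium 14028 at MOI 10; cells pretreated 30 min before infection, then fresh medium. 1 h infection, 45 min gentamicin 50 μg/ml, then 10 μg/ml maintenance. NO measured as nitrite in medium by Griess reagent, OD 525 nm against sodium nitrite standards.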

[5] = test system: RAW264.7; assay: Induction of apoptosis in mouse RAW264.7 cells assessed as necrotic cells at 100 nM after 16 hrs using annexin V-propidium iodide staining by flow cytometry; assay type: cell-based; conditions: raw264.7, 16 h, 0.1 µM
Outline: (§1)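 RAW264.7 cells cultured with compound for 16 h, DMSO as control. Cells stained with annexin V-FITC plus propidium iodide and analysed by flow cytometry. Populations given as percentages of all cells counted, with standard deviations.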

[6] = test system: RAW264.7; assay: Induction of apoptosis in mouse RAW264.7 cells assessed as early apoptotic cells at 100 nM after 16 hrs using annexin V-propidium iodide staining by flow cytometry; assay type: cell-based; conditions: raw264.7, 16 h, 0.1 µM; outline: as §1
[7] = test system: RAW264.7; assay: Induction of apoptosis in mouse RAW264.7 cells assessed as late apoptotic cells at 100 nM after 16 hrs using annexin V-propidium iodide staining by flow cytometry; assay type: cell-based; conditions: raw264.7, 16 h, 0.1 µM; outline: as §1
[8] = test system: Salmonella typhimurium; assay: Bactericidal activity against Salmonella enterica Typhimurium 14028 infected in RAW 264.7 cells assessed as decrease in bacterial growth yield at 100 nM after 16 hrs postinfection by flow cytometry in presence of 10 ug/ml of intracellular replication inhibitor tetracycline; assay type: functional, organism-based; conditions: Salmonella enterica subsp. enterica serovar Typhimurium
[9] = test system: RAW264.7; assay: Cytotoxicity against mouse RAW264.7 cells at 200 uM by LDH release assay; assay type: cell-based; conditions: raw264.7, 200 µM
[10] = test system: Salmonella typhimurium; assay: Antimicrobial activity against Salmonella enterica Typhimurium 14028 infected in RAW 264.7 cells assessed as growth inhibition at 200 uM treated 4 hr postinfection measured after 16 hrs of postinfection by flow cytometry; assay type: functional, organism-based; conditions: Salmonella enterica subsp. enterica serovar Typhimurium
[11] = test system: Salmonella typhimurium; assay: Antimicrobial activity against ssaV gene-deficient Salmonella enterica Typhimurium 14028 infected in RAW 264.7 cells assessed as growth inhibition at 200 uM after 2 to 16 hrs postinfection by flow cytometry relative to untreated control; assay type: functional, organism-based; conditions: Salmonella enterica subsp. enterica serovar Typhimurium
[12] = test system: Salmonella typhimurium; assay: Antimicrobial activity against sseG gene-deficient Salmonella enterica Typhimurium 14028 infected in RAW 264.7 cells assessed as growth inhibition at 200 uM after 2 to 16 hrs postinfection by flow cytometry relative to untreated control; assay type: functional, Salmonella enterica subsp. enterica serovar Typhimurium
[13] = test system: RAW264.7; assay: Induction of apoptosis in mouse RAW264.7 cells assessed as late apoptotic cells at 200 uM after 16 hrs using annexin V-propidium iodide staining by flow cytometry; assay type: cell-based; conditions: raw264.7, 16 h
Outline: (§2)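 RAW264.7 cells kept 16 h with or without compound in DMSO. Cells stained with annexin V-FITC plus propidium iodide and analysed by flow cytometry. Populations given as percent of all cells counted, with standard deviations.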

[14] = test system: Salmonella typhimurium; assay: Antimicrobial activity against sifA gene-deficient Salmonella enterica Typhimurium 14028 infected in RAW 264.7 cells assessed as growth inhibition at 200 uM after 2 to 16 hrs postinfection by flow cytometry relative to untreated control; assay type: functional, organism-based; conditions: Salmonella enterica subsp. enterica serovar Typhimurium
[15] = test system: Salmonella typhimurium; assay: Antimicrobial activity against Salmonella enterica Typhimurium 14028 infected in RAW 264.7 cells assessed as inhibition of inducible nitric oxide synthase expression in infected cells at 200 uM by Immunoblotting relative to untreated control; assay type: functional, organism-based; conditions: Salmonella enterica subsp. enterica serovar Typhimurium
[16] = test system: Salmonella typhimurium; assay: Antimicrobial activity against Salmonella enterica Typhimurium 14028 infected in RAW 264.7 cells assessed as growth inhibition at 200 uM treated 3 hr before infection measured after 16 hrs of postinfection by flow cytometry; assay type: functional, organism-based; conditions: Salmonella enterica subsp. enterica serovar Typhimurium
[17] = test system: RAW264.7; assay: Induction of apoptosis in mouse RAW264.7 cells assessed as early apoptotic cells at 200 uM after 16 hrs using annexin V-propidium iodide staining by flow cytometry; assay type: cell-based; conditions: raw264.7, 16 h; outline: as §2
[18] = test system: Salmonella typhimurium; assay: Antimicrobial activity against Salmonella enterica Typhimurium 14028 infected in RAW 264.7 cells assessed as decrease in bacterial growth yield at 200 uM after 16 hrs postinfection by flow cytometry in presence of 10 ug/ml of intracellular replication inhibitor tetracycline; assay type: functional, organism-based; conditions: Salmonella enterica subsp. enterica serovar Typhimurium
[19] = test system: Salmonella typhimurium; assay: Bacteriostatic activity against Salmonella enterica Typhimurium 14028 infected in RAW 264.7 cells assessed as decrease in bacterial growth yield at 200 uM after 16 hrs postinfection by flow cytometry; assay type: functional, organism-based; conditions: Salmonella enterica subsp. enterica serovar Typhimurium
[20] = test system: Salmonella typhimurium; assay: Antimicrobial activity against Salmonella enterica Typhimurium 14028 infected in RAW 264.7 cells assessed as growth inhibition at 200 uM treated 6 hr postinfection measured after 16 hrs of postinfection by flow cytometry; assay type: functional, organism-based; conditions: Salmonella enterica subsp. enterica serovar Typhimurium
[21] = test system: Salmonella typhimurium; assay: bacteriostatic activity against Salmonella enterica Typhimurium 14028 infected in RAW 264.7 cells assessed as decrease intracellular bacteria at 200 uM after 16 hrs postinfection by GFP-based fluorescent reduction assay; assay type: functional, organism-based; conditions: Salmonella enterica subsp. enterica serovar Typhimurium
[22] = test system: Salmonella typhimurium; assay: Antimicrobial activity against Salmonella enterica Typhimurium 14028 infected in RAW 264.7 cells assessed as decrease in TNF-alpha secretion from infected cells at 200 Um after 16 hrs postinfection by ELISA relative to untreated control; assay type: functional, organism-based; conditions: Salmonella enterica subsp. enterica serovar Typhimurium
[23] = test system: Salmonella typhimurium; assay: Antimicrobial activity against Salmonella enterica Typhimurium 14028 infected in RAW 264.7 cells assessed as decrease in segregation of plasmid at 200 uM; assay type: functional, organism-based; conditions: Salmonella enterica subsp. enterica serovar Typhimurium
[24] = test system: Salmonella typhimurium; assay: Antimicrobial activity against sseF gene-deficient Salmonella enterica Typhimurium 14028 infected in RAW 264.7 cells assessed as growth inhibition at 200 uM after 2 to 16 hrs postinfection by viable counting relative to untreated control
[25] = test system: Salmonella typhimurium; assay: Antimicrobial activity against Salmonella enterica Typhimurium 14028 infected in RAW 264.7 cells assessed as delayed degradation of IkappaB-alpha in infected cells at 200 uM after 40 mins postinfection by Immunoblotting relative to untreated control; assay type: functional, organism-based; conditions: Salmonella enterica subsp. enterica serovar Typhimurium
[26] = test system: Salmonella typhimurium; assay: Antimicrobial activity against Salmonella enterica Typhimurium 14028 infected in RAW 264.7 cells assessed as delayed degradation of IkappaB-alpha in infected cells at 200 uM after 20 mins postinfection by Immunoblotting relative to untreated control; assay type: functional, organism-based; conditions: Salmonella enterica subsp. enterica serovar Typhimurium
[27] = test system: RAW264.7; assay: Induction of apoptosis in mouse RAW264.7 cells assessed as necrotic cells at 200 uM after 16 hrs using annexin V-propidium iodide staining by flow cytometry; assay type: cell-based; conditions: raw264.7, 16 h; outline: as §2
[28] = test system: Salmonella typhimurium; assay: Antimicrobial activity against Salmonella enterica Typhimurium 14028 infected in RAW 264.7 cells assessed as decrease in IL-6 secretion from infected cells at 200 uM after 16 hrs postinfection by ELISA relative to untreated control; assay type: functional, organism-based; conditions: Salmonella enterica subsp. enterica serovar Typhimurium

CO/C1=C\C(C)=C\[C@@H](C)[C@@H](O)[C@@H](C)C/C(C)=C/C=C/[C@H](OC)[C@@H]([C@@H](C)[C@@H](O)[C@H](C)[C@@]2(O)C[C@@H](O)[C@H](C)[C@@H](C(C)C)O2)OC1=O [BAFILOMYCIN A1]
Activity [1]: Toxic
Activity [2]: Active
Activity [3]: Toxic
Activity [4]: Active
Activity [5]: 0.4%
Activity [6]: 29.2%
Activity [7]: 31.5%
Activity [8]: Active

COc1ccc2[nH]c([S+]([O-])Cc3ncc(C)c(OC)c3C)nc2c1 (stereo not drawn) [OMEPRAZOLE]
Activity [9]: Non-toxic
Activity [10]: Active
Activity [11]: inactive
fold change (FC) [12]: 2
Activity [13]: 15.8%
Activity [14]: inactive
Activity [15]: inactive
Activity [16]: Active
Activity [17]: 25.3%
Activity [18]: inactive
Activity [19]: Active
Activity [20]: Active
Activity [21]: Active
Activity [22]: inactive
Activity [23]: Active
fold change (FC) [24]: 2
Activity [25]: inactive
Activity [26]: inactive
Activity [27]: 0.1%
Activity [28]: inactive
